Assay results: ChEMBL document CHEMBL1177669, “Synthesis and biological study of 3-(phenylsulfonyl)thieno[2,3-e][1,2,3]triazolo[1,5-a]pyrimidines as potent and selective serotonin 5-HT6 receptor antagonists” (Bioorg Med Chem, 2010)
pIC50: −log10 of the molar value.

Target: 5-hydroxytryptamine receptor 6 (Homo sapiens, UniProt P50406)
Assay: Antagonist activity at human recombinant 5HT6 receptor expressed in HEK293 cells assessed as inhibition of serotonin-induced cAMP production
Format: functional, cell-based
Summary of the method: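 HEK293 cells stably expressing recombinant human 5-HT6R, stimulated with serotonin. cAMP from adenylyl cyclase measured by LANCE. Compounds screened at 5 and 10 μM. IC50 determined for compounds giving more than 50% inhibition of cAMP synthesis at 5 μM.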

Chain of 5-hydroxytryptamine receptor 6 (P50406 whole entry): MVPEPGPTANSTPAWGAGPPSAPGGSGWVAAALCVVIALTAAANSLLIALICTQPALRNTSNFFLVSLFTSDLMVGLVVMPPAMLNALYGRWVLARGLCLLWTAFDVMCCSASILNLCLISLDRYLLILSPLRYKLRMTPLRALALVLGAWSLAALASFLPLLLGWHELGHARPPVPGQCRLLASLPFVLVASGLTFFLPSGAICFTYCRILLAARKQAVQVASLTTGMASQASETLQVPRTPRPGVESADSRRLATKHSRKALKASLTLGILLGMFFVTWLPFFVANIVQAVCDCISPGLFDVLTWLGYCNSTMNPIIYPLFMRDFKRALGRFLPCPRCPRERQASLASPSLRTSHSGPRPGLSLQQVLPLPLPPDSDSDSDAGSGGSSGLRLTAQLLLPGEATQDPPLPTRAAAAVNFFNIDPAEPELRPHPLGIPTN

Row | SMILES | pIC50
1 | Cc1ccc(C)c(S(=O)(=O)c2nnn3c2nc(N(C)Cc2ccccc2)c2sccc23)c1 | 5.83
2 | Cc1ccc(C)c(S(=O)(=O)c2nnn3c2nc(N2CCC(C)CC2)c2sccc23)c1 | 5.70
3 | CCc1ccc(S(=O)(=O)c2nnn3c2nc(NCCC(C)C)c2sccc23)cc1 | < 5.30
4 | O=S(=O)(c1cccc(Cl)c1)c1nnn2c1nc(N1CCOCC1)c1sccc12 | 5.98
5 | COCCNc1nc2c(S(=O)(=O)c3ccc(C)c(C)c3)nnn2c2ccsc12 | 5.80
6 | CCc1ccc(S(=O)(=O)c2nnn3c2nc(N(CC)CC)c2sccc23)cc1 | 5.72
7 | Cc1ccc(S(=O)(=O)c2nnn3c2nc(NC2CCCCC2)c2sccc23)cc1 | 6.14
8 | CC(C)Nc1nc2c(S(=O)(=O)c3cccc(Cl)c3)nnn2c2ccsc12 | 6.33
9 | CC1CCN(c2nc3c(S(=O)(=O)c4cccc(Cl)c4)nnn3c3ccsc23)CC1 | 5.95
10 | O=S(=O)(c1cccc(Cl)c1)c1nnn2c1nc(NCc1ccco1)c1sccc12 | 6.72
11 | Cc1ccc(C)c(S(=O)(=O)c2nnn3c2nc(NCC2CCCO2)c2sccc23)c1 (centres undefined) | 6.05
12 | CCCCNc1nc2c(S(=O)(=O)c3cccc(Cl)c3)nnn2c2ccsc12 | 7.22
13 | O=S(=O)(c1cccc(Cl)c1)c1nnn2c1nc(N1CCCCCC1)c1sccc12 | 5.81
14 | COCCCNc1nc2c(S(=O)(=O)c3ccc(Cl)cc3)nnn2c2ccsc12 | < 5.30
15 | O=S(=O)(c1ccc(Cl)cc1)c1nnn2c1nc(NC1CCCCC1)c1sccc12 | 6.02
16 | CC(C)CCNc1nc2c(S(=O)(=O)c3cccc(Cl)c3)nnn2c2ccsc12 | 7.17
17 | Cc1ccc(S(=O)(=O)c2nnn3c2nc(NCc2ccc4c(c2)OCO4)c2sccc23)cc1 | 5.90
18 | COCCNc1nc2c(S(=O)(=O)c3ccc(C(C)C)cc3)nnn2c2ccsc12 | < 5.30
19 | O=S(=O)(c1cccc(Cl)c1)c1nnn2c1nc(NCC1CCCO1)c1sccc12 (centres undefined) | 7.54
20 | COCCNc1nc2c(S(=O)(=O)c3cccc(Cl)c3)nnn2c2ccsc12 | 6.96
21 | CN(C)CCN(C)c1nc2c(S(=O)(=O)c3cccc(Cl)c3)nnn2c2ccsc12 [listing 1 of 2 here] | 6.11
22 | COCCNc1nc2c(S(=O)(=O)c3ccc(Cl)cc3)nnn2c2ccsc12 | 5.66
23 | COCCCNc1nc2c(S(=O)(=O)c3cccc(Cl)c3)nnn2c2ccsc12 | 6.82
24 | Cc1ccc(S(=O)(=O)c2nnn3c2nc(NCc2ccco2)c2sccc23)cc1C | 6.11

Row | SMILES | pIC50
25 | COCCNc1nc2c(S(=O)(=O)c3cc(C)ccc3C)nnn2c2ccsc12 | 6.07
26 | Cc1ccc(S(=O)(=O)c2nnn3c2nc(NC2CCCCCC2)c2sccc23)cc1 | 6.10
27 | Cc1cc(Cl)cc(Nc2nc3c(S(=O)(=O)c4ccc(C)c(C)c4)nnn3c3ccsc23)c1 | 5.65
28 | COCCCNc1nc2c(S(=O)(=O)c3ccc(Br)cc3)nnn2c2ccsc12 | < 5.30
29 | CC(C)CCNc1nc2c(S(=O)(=O)c3ccc(C(C)C)cc3)nnn2c2ccsc12 | < 5.30
30 | Cc1ccc(S(=O)(=O)c2nnn3c2nc(NCC2CCCO2)c2sccc23)cc1 (centres undefined) | 6.60
31 | NC(=O)C1CCN(c2nc3c(S(=O)(=O)c4ccccc4)nnn3c3ccsc23)CC1 | 5.70
32 | CC(C)Nc1nc2c(S(=O)(=O)c3ccc(Cl)cc3)nnn2c2ccsc12 | 5.92
33 | Nc1nc2c(S(=O)(=O)c3cccc(Cl)c3)nnn2c2ccsc12 | 6.16
34 | COCCCNc1nc2c(S(=O)(=O)c3ccc(C)c(C)c3)nnn2c2ccsc12 | 5.62
35 | COCCNc1nc2c(S(=O)(=O)c3ccc(C)cc3)nnn2c2ccsc12 | 5.83
36 | O=S(=O)(c1ccc(Cl)cc1)c1nnn2c1nc(NCC1CCCO1)c1sccc12 (centres undefined) | 6.32
37 | O=S(=O)(c1cccc(Cl)c1)c1nnn2c1nc(NC1CCCCCC1)c1sccc12 | 6.85
38 | Cc1ccc(S(=O)(=O)c2nnn3c2nc(NC2CCCCCC2)c2sccc23)cc1C | 6.46
39 | CCCCNc1nc2c(S(=O)(=O)c3ccc(C(C)C)cc3)nnn2c2ccsc12 | < 5.30
40 | Cc1ccc(S(=O)(=O)c2nnn3c2nc(NC2CCCCC2)c2sccc23)cc1C | 6.09
41 | Cc1ccc(C)c(S(=O)(=O)c2nnn3c2nc(NCCC(C)C)c2sccc23)c1 | 6.07
42 | Cc1ccc(C)c(S(=O)(=O)c2nnn3c2nc(N2CCOCC2)c2sccc23)c1 | 5.71
43 | CC1CCCN(c2nc3c(S(=O)(=O)c4ccccc4)nnn3c3ccsc23)C1 (centres undefined) | 5.69
44 | Cc1ccc(S(=O)(=O)c2nnn3c2nc(NC2CCCC2)c2sccc23)cc1 | 5.69
45 | CCc1ccc(S(=O)(=O)c2nnn3c2nc(NC(C)C)c2sccc23)cc1 | 5.80
46 | Cc1ccc(S(=O)(=O)c2nnn3c2nc(NCCC(C)C)c2sccc23)cc1C | 7.34
47 | CN(C)CCN(C)c1nc2c(S(=O)(=O)c3cccc(Cl)c3)nnn2c2ccsc12 [listing 2 of 2 here] | 6.24
48 | Cc1ccc(C)c(S(=O)(=O)c2nnn3c2nc(NCCCc2ccccc2)c2sccc23)c1 | 5.91

Next, values leading:

Row | pIC50 | SMILES
49 | 6.09 | O=S(=O)(c1ccccc1)c1nnn2c1nc(Nc1cccc(C(F)(F)F)c1)c1sccc12
50 | 6.10 | Cc1cccc(Nc2nc3c(S(=O)(=O)c4ccc(Cl)cc4)nnn3c3ccsc23)c1C
51 | 5.93 | O=S(=O)(c1ccccc1)c1nnn2c1nc(NCc1ccc(Cl)cc1)c1sccc12
52 | 5.28 | Cc1ccc(S(=O)(=O)c2nnn3c2nc(Nc2cccc(C)c2)c2sccc23)cc1
53 | 5.30 | O=S(=O)(c1ccccc1)c1nnn2c1nc(Nc1ccccc1)c1sccc12
54 | 6.24 | CCN(Cc1ccccc1)c1nc2c(S(=O)(=O)c3ccc(Br)cc3)nnn2c2ccsc12
55 | 6.22 | Cc1ccc(S(=O)(=O)c2nnn3c2nc(NCc2ccccc2Cl)c2sccc23)cc1C
56 | 6.82 | O=S(=O)(c1cccc(Cl)c1)c1nnn2c1nc(NCc1cccs1)c1sccc12
57 | 6.24 | COc1ccccc1CNc1nc2c(S(=O)(=O)c3ccc(C)cc3)nnn2c2ccsc12
58 | 6.02 | Cc1ccc(S(=O)(=O)c2nnn3c2nc(NCCc2ccccc2)c2sccc23)cc1
59 | 6.05 | COc1cccc(Nc2nc3c(S(=O)(=O)c4ccc(C(C)C)cc4)nnn3c3ccsc23)c1
60 | 5.71 | CN(Cc1ccccc1)c1nc2c(S(=O)(=O)c3ccc(Br)cc3)nnn2c2ccsc12
61 | 5.86 | COc1cccc(CNc2nc3c(S(=O)(=O)c4ccccc4)nnn3c3ccsc23)c1
62 | 5.76 | CCc1ccc(S(=O)(=O)c2nnn3c2nc(Nc2cccc(C)c2)c2sccc23)cc1
63 | 5.60 | O=S(=O)(c1cccc(Cl)c1)c1nnn2c1nc(Nc1ccc(F)cc1)c1sccc12
64 | 6.66 | Cc1ccc(S(=O)(=O)c2nnn3c2nc(NCc2cccs2)c2sccc23)cc1
65 | 6.57 | O=S(=O)(c1ccc(Cl)cc1)c1nnn2c1nc(NCc1ccccc1)c1sccc12
66 | 6.82 | CC(Nc1nc2c(S(=O)(=O)c3cccc(Cl)c3)nnn2c2ccsc12)c1ccccc1 (centres undefined)
67 | 7.49 | O=S(=O)(c1ccccc1)c1nnn2c1nc(NCc1ccccc1Cl)c1sccc12
68 | 5.95 | Cc1ccc(Nc2nc3c(S(=O)(=O)c4ccc(C(C)C)cc4)nnn3c3ccsc23)cc1C
69 | 6.28 | Cc1ccc(S(=O)(=O)c2nnn3c2nc(NCc2ccc(F)cc2)c2sccc23)cc1C
70 | 6.77 | Cc1ccc(C)c(S(=O)(=O)c2nnn3c2nc(NC(C)c2ccccc2)c2sccc23)c1 (centres undefined)
71 | 6.23 | Cc1cccc(Nc2nc3c(S(=O)(=O)c4ccc(C(C)C)cc4)nnn3c3ccsc23)c1
72 | 6.07 | COc1cccc(Nc2nc3c(S(=O)(=O)c4ccc(C)c(C)c4)nnn3c3ccsc23)c1
73 | 5.84 | Cc1ccc(S(=O)(=O)c2nnn3c2nc(Nc2ccc(Cl)cc2)c2sccc23)cc1C
74 | 6.27 | CCN(Cc1ccccc1)c1nc2c(S(=O)(=O)c3cccc(Cl)c3)nnn2c2ccsc12

Row | pIC50 | SMILES
75 | 6.39 | O=S(=O)(c1ccc(Cl)cc1)c1nnn2c1nc(NCc1ccco1)c1sccc12
76 | 6.04 | O=S(=O)(c1cccc(Cl)c1)c1nnn2c1nc(Nc1ccccc1)c1sccc12
77 | 6.22 | O=S(=O)(c1ccccc1)c1nnn2c1nc(Nc1ccc(F)cc1)c1sccc12
78 | 6.17 | Cc1ccc(C)c(S(=O)(=O)c2nnn3c2nc(NCCc2ccccc2)c2sccc23)c1
79 | 6.59 | COCCCNc1nc2c(S(=O)(=O)c3ccccc3)nnn2c2ccsc12
80 | 6.16 | O=S(=O)(c1ccccc1)c1nnn2c1nc(NCc1ccc(F)cc1)c1sccc12
81 | 5.86 | CCc1cccc(Nc2nc3c(S(=O)(=O)c4ccc(C)cc4)nnn3c3ccsc23)c1
82 | 7.43 | CC(Nc1nc2c(S(=O)(=O)c3ccccc3)nnn2c2ccsc12)c1ccccc1 (centres undefined)
83 | 6.24 | CCN(Cc1ccccc1)c1nc2c(S(=O)(=O)c3ccc(Cl)cc3)nnn2c2ccsc12
84 | 6.13 | Cc1ccc(S(=O)(=O)c2nnn3c2nc(NCc2ccc(F)cc2)c2sccc23)cc1
85 | < 5.30 | O=S(=O)(c1ccccc1)c1nnn2c1nc(Nc1nc3ccccc3s1)c1sccc12
86 | 6.72 | COCCNc1nc2c(S(=O)(=O)c3ccccc3)nnn2c2ccsc12
87 | 7.16 | CCCCNc1nc2c(S(=O)(=O)c3ccccc3)nnn2c2ccsc12
88 | 5.74 | CC(C)c1ccc(S(=O)(=O)c2nnn3c2nc(NCc2ccccc2Cl)c2sccc23)cc1
89 | 6.11 | COc1ccccc1CNc1nc2c(S(=O)(=O)c3cccc(Cl)c3)nnn2c2ccsc12
90 | 6.19 | O=S(=O)(c1ccc(Cl)cc1)c1nnn2c1nc(NCc1cccs1)c1sccc12
91 | 5.94 | COc1ccccc1CNc1nc2c(S(=O)(=O)c3ccc(Cl)cc3)nnn2c2ccsc12
92 | 5.92 | CN(Cc1ccccc1)c1nc2c(S(=O)(=O)c3ccc(Cl)cc3)nnn2c2ccsc12
93 | 5.66 | COc1cccc(CNc2nc3c(S(=O)(=O)c4ccc(C)cc4)nnn3c3ccsc23)c1
94 | 5.97 | CC(Cc1ccccc1)Nc1nc2c(S(=O)(=O)c3ccccc3)nnn2c2ccsc12 (centres undefined)
95 | 6.55 | CC(Nc1nc2c(S(=O)(=O)c3ccc(Cl)cc3)nnn2c2ccsc12)c1ccccc1 (centres undefined)
96 | 6.00 | Cc1cccc(Nc2nc3c(S(=O)(=O)c4ccc(C(C)C)cc4)nnn3c3ccsc23)c1C
97 | 6.59 | Cc1ccc(S(=O)(=O)c2nnn3c2nc(NCc2ccccc2)c2sccc23)cc1
98 | 6.30 | Cc1ccc(S(=O)(=O)c2nnn3c2nc(NCc2ccco2)c2sccc23)cc1
99 | 6.09 | O=S(=O)(c1cccc(Cl)c1)c1nnn2c1nc(NCCc1ccccc1)c1sccc12
